Columns and labels:
[1] = target: Protein-S-isoprenylcysteine O-methyltransferase (Homo sapiens, UniProt O60725); assay: Inhibition of human isoprenylcysteine carboxyl methyltransferase expressed in yeast His10myc3N-Icmt membranes using AFC substrate and [14C]-SAM and incubated for 30 mins by liquid scintillation counting based methyltransferase vapor diffusion assay; type: cell membranes
Summary of the method: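 Crude yeast membranes (5 µg) in Tris-HCl 100 mM pH 7.4 with AFC 10 µM and [14C]-SAM 60 µM, compound at increasing concentrations, 5% DMSO; 37 °C 30 min, stopped with NaOH/SDS. Released radioactivity captured on filter paper over 2.5 h and counted. IC50 from specific activity (pmol/mg/min) versus concentration; three separate experiments in duplicate.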

[2] = Growth inhibition of human MIAPaCa2 cells expressing K-Ras G12C mutant after 5 days by MTT assay; type: functional, cell-based; settings: MIA PaCa-2, 120 h
Summary of the method: (§1)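 MTT read-out; 1,000 cells per well seeded the day before, then medium replaced with inhibitor at increasing concentrations, 0.5% DMSO constant; 5 days at 37 °C. MTT (5 mg/mL solution) added for a further 4 h, formazan dissolved in DMSO, absorbance at 590 nm; mean absorbance per concentration plotted.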

[3] = Growth inhibition of human PANC1 cells expressing K-Ras G12D mutant after 5 days by MTT assay; type: functional, cell-based; settings: PANC-1, 120 h; summary of the method: as §1

Protein-S-isoprenylcysteine O-methyltransferase, sequence (O60725 whole entry, the tested form may be a part): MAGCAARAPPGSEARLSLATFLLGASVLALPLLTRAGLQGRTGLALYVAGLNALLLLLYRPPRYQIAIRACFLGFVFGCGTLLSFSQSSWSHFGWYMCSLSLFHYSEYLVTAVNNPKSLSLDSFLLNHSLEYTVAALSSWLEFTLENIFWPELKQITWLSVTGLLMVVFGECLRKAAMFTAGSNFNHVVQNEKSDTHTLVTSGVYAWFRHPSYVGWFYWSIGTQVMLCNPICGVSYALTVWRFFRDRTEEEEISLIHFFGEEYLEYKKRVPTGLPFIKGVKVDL

Compound	IC50 [1] [µM]	IC50 [2] [µM]	IC50 [3] [µM]
COC(=O)CCSC/C=C(\C)CCn1cc(CCc2ccc(-c3ccccc3)cc2)nn1	0.4		
c1csc(C(=C2CCOCC2)c2ccc3ccccc3c2)c1		31.9	78
Oc1c(C(c2cccs2)C2CCOCC2)ccc2ccccc12 (stereo not drawn)	18		
Oc1c(C(=C2CCOCC2)c2cccs2)ccc2ccccc12	7.7		
c1ccc(C(=C2CCOCC2)c2cccs2)cc1	> 50		
Oc1c(C(c2cccs2)C2CCOCC2)ccc2cccnc12 (stereo not drawn)	14		
OC(c1ccccc1)(c1cccs1)C1CCOCC1 (stereo not drawn)	> 50		
CN1CCC(C(c2ccc3ccccc3c2)c2cccs2)CC1 (stereo not drawn)	> 50		
c1ccc(C(=C2CCOCC2)c2ccc3ccccc3c2)cc1	> 50		
O=C(c1ccc2ccccc2c1)C1CCOCC1	> 50		
c1ccc2cc(CC3CCOCC3)ccc2c1	> 50		
c1csc(C(c2ccc3ccccc3c2)C2CCNCC2)c1 (stereo not drawn)	> 50		

Source: ChEMBL document CHEMBL3822411, “Non-Substrate Based, Small Molecule Inhibitors of the Human Isoprenylcysteine Carboxyl Methyltransferase” (Medchemcomm, 2016)
